According to ChEMBL document CHEMBL1126057, “Highly water-soluble lipophilic prodrugs of the anti-HIV nucleoside analogue 2',3'-dideoxycytidine and its 3'-fluoro derivative” (J Med Chem, 1992):
Values after ≈ are worked out from the molar mass of the structure shown.

Key:
CCRF-CEM [1] = experiment: The compound was tested for the antiviral activity against HIV from CEM-IW human lymphocyte,; assay type: functional; settings: read-out: ED50 (the source's name)
Summary of the method: (§1)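 CEM-IW human lymphocytes in culture; reduction of HIV cytopathic effect. Value is the concentration (µM) producing 50% antiviral effect.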

CCRF-CEM [2] = experiment: The compound was tested for the cytotoxicity against HIV from CEM-IW human lymphocyte; assay type: functional, cell-based
Summary of the method: (§2)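 Cytotoxicity in the same cell cultures as the antiviral assays, measured as 50% growth inhibition by tetrazolium dye assay. Value is the concentration (µM) producing 50% cytotoxicity.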

[3] = Water solubility of the compound.; assay type: ADME; settings: read-out: S
Summary of the method: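 Solubility in double-distilled water at room temperature, in mg/mL.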

[4] = pKa value of the compound.; assay type: physicochemical
Summary of the method: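 pKa determined by UV spectroscopy at room temperature.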

[5] = The compound was tested for the antiviral activity against Rauscher murine leukemia virus; assay type: functional; settings: Mus musculus; read-out: ED50 (the source's name)
Summary of the method: (§3)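 UV-XC plaque reduction assay for Rauscher murine leukemia virus in SC-1 cells in culture, in vitro. Value is the concentration (µM) producing 50% antiviral effect.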

[6] = Partition coefficient (P); settings: octanol/water
[7] = The compound was tested for the cytotoxicity against Rauscher murine leukemia virus; assay type: functional, Mus musculus; summary of the method: as §2
[8] = Half-life in potassium phosphate buffered saline(PBS) at 37 degree C.; assay type: ADME
Summary of the method: (§4)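 Prodrug at 5 × 10^-5 M in PBS, pH 7.4, incubated at 37 °C. A317 read at regular intervals. Pseudo-first-order rate constant taken from the slope of ln(absorbance) vs time, then converted to t1/2.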

[9] = Half-life in potassium phosphate buffered saline (PBS) at 37 degree C.; assay type: ADME; summary of the method: as §4
[10] = Half-life in 1N HCl at 37 degree C.; assay type: ADME
Summary of the method: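 Diisopropylamino prodrugs at 5 × 10^-5 M in 1 N HCl at 37 °C. Absorbance at 317 nm recorded at regular intervals. ln(absorbance) vs time plotted; slope gives the pseudo-first-order hydrolysis rate constant, from which t1/2 was calculated.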

[11] = Half-life in 10% serum solution at 37 degree C.; assay type: ADME, cell-free
Summary of the method: (§5)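 Diisopropylamino prodrugs diluted from 10^-2 M stock into human serum, made up with buffer to 10% or 20% serum, or mixed with serum to 90% serum. Incubated at 37 °C; 50-µL aliquots withdrawn at intervals, diluted with buffer, A317 read. Half-life taken from the pseudo-first-order rate constant, i.e. the slope of ln(absorbance) vs time.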

[12] = Half-life in 20% serum solution at 37 degree C.; assay type: ADME, cell-free; summary of the method: as §5
[13] = The compound was tested for the cytotoxicity in SC-1 cells; settings: Mus musculus
[14] = The compound was tested for the antiviral activity against Rauscher murine leukemia virus in SC-1 cells; assay type: functional; settings: Mus musculus, read-out: ED50 (the source's name); summary of the method: as §3
[15] = Half-life in 90% serum solution at 37 degree C.; assay type: ADME, cell-free; summary of the method: as §5
CCRF-CEM [16] = experiment: The compound was tested for the antiviral activity against HIV from CEM-IW human lymphocyte; assay type: functional; settings: read-out: ED50 (the source's name); summary of the method: as §1
[17] = Half-life in potassium phosphate buffered saline (PBS) at 37 degree C(0% serum solution).; assay type: ADME; summary of the method: as §4

For `Nc1ccn(C2CC(F)C(CO)O2)c(=O)n1` (stereo unspecified), the EC50 (CCRF-CEM [1]) was 0.16 µM, the IC50 (CCRF-CEM [2]) was > 3200 µM and the solubility [3] was 15 mg/mL (≈ 65.4 mM). The pKa [4] was 4.22, the EC50 [5] was 158 µM and the P [6] was -0.893. For the same compound, the IC50 [7] was > 1000 µM.
Compound `CCN(/C=N\c1ccn(C2CCC(CO)O2)c(=O)n1)CC` (stereo unspecified) has a P [6] of -0.059 and a half-life [8] of 8.67 h.
With `CN(C)/C=N\c1ccn(C2CCC(CO)O2)c(=O)n1` (stereo unspecified) the half-life [9] was 3.8 h and the P [6] was -0.951.
Compound `O=c1nc(/N=C\N2CCOCC2)ccn1C1CC(F)C(CO)O1` (stereo unspecified) has a P [6] of -0.676 and a half-life [8] of 3.74 h.
In the case of `CCCN(/C=N\c1ccn(C2CC(F)C(CO)O2)c(=O)n1)CCC` (stereo unspecified), the half-life [8] is reported as 15.6 h.
For `CC(C)N(/C=N\c1ccn(C2CC(F)C(CO)O2)c(=O)n1)C(C)C` (stereo unspecified), the EC50 (CCRF-CEM [1]) was 0.675 µM, the half-life [10] was 5.8 h and the half-life [11] was 52.4 h. The IC50 (CCRF-CEM [2]) was > 200 µM, the solubility [3] was 25 mg/mL (≈ 73.4 mM) and the half-life [12] was 56.5 h. The pKa [4] was 5.13, the IC50 [13] was > 1000 µM and the EC50 [14] was 518 µM. It also gave a half-life [15] of 86.7 h and a half-life [8] of 52.1 h.
Work on `O=c1nc(/N=C\N2CCCC2)ccn1C1CC(F)C(CO)O1` (stereo unspecified) yielded a P [6] of -0.162 and a half-life [8] of 2.57 h.
Compound `O=c1nc(/N=C\N2CCCCC2)ccn1C1CC(F)C(CO)O1` (stereo unspecified) has a P [6] of 0.358 and a half-life [8] of 6.3 h.
For `CN(C)/C=N\c1ccn(C2CC(F)C(CO)O2)c(=O)n1` (stereo unspecified), the EC50 (CCRF-CEM [16]) was 0.23 µM, the IC50 (CCRF-CEM [2]) was > 200 µM and the IC50 [13] was > 1000 µM. For the same compound, the EC50 [14] was 214 µM, the P [6] was -0.64 and the half-life [8] was 4.66 h.
With `CCN(/C=N\c1ccn(C2CC(F)C(CO)O2)c(=O)n1)CC` (stereo unspecified) the P [6] was 0.227 and the half-life [8] was 10.2 h.
Work on `O=c1nc(/N=C\N2CCOCC2)ccn1C1CCC(CO)O1` (stereo unspecified) yielded a P [6] of -0.967 and a half-life [8] of 3.92 h.
`CC(C)N(/C=N\c1ccn(C2CCC(CO)O2)c(=O)n1)C(C)C` (stereo unspecified) showed an EC50 (CCRF-CEM [1]) of 0.065 µM, a half-life [10] of 3.9 h and a half-life [11] of 47.3 h. The IC50 (CCRF-CEM [2]) was > 200 µM, the solubility [3] was > 300 mg/mL and the half-life [12] was 51.2 h. The half-life [17] was 47.5 h, the pKa [4] was 5.28 and the EC50 [5] was 20.6 µM. For the same compound, the P [6] was 0.724, the IC50 [7] was > 1000 µM and the half-life [15] was 65.6 h.
`CCCN(/C=N\c1ccn(C2CCC(CO)O2)c(=O)n1)CCC` (stereo unspecified) showed a P [6] of 0.948 and a half-life [8] of 13.1 h.
For `O=c1nc(/N=C\N2CCCCC2)ccn1C1CCC(CO)O1` (stereo unspecified), the P [6] was 0.057 and the half-life [8] was 6.4 h.
With `O=c1nc(/N=C\N2CCCC2)ccn1C1CCC(CO)O1` (stereo unspecified) the P [6] was -0.467 and the half-life [8] was 2.13 h.
In the case of `Nc1ccn([C@H]2CC[C@@H](CO)O2)c(=O)n1` [ZALCITABINE], the solubility [3] is reported as 78 mg/mL (≈ 369 mM), the pKa [4] is reported as 4.42 and the EC50 [5] is reported as 2.2 µM. The IC50 [7] was > 1000 µM.
